Assay outcomes: PubChem BioAssay, Sanford-Burnham Center for Chemical Genomics
Most compounds without a hit are left out; they make up all but 0.79% or so of the library.
bIAP inhibitor: blocks bovine intestinal alkaline phosphatase activity; purified bovine IAP, CDP-star luminescence, 30 min; 190,000 tested, under 10 active; inhibition, % at 20 µM;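 active means over 50% inhibition of intestinal alkaline phosphatase at 20 µM in the single-dose screen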
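System: Purified bovine intestinal alkaline phosphatase (IAP) enzyme | Input: IAP diluted 1/65,000,000 in the well | Also added: CDP-star chemiluminescent phosphatase substrate, 30 µM final | Dosing: 20 µM single dose | Times: Enzyme reaction for 30 min at room temperature | Detection: Luminescence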
mIAP block: blocks mouse intestinal alkaline phosphatase. purified mouse IAP, CDP-Star luminescence, 30 min. inhibition, % at 10 µM. 330,000 tested, 0.2% active. AID 2806;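 active means inhibition of at least 40% at 10 µM in the primary screen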;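 further: plate controls were DMSO with enzyme for no effect and no enzyme wells for full effect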
hIAP activ: increases human intestinal alkaline phosphatase activity; purified human IAP, CDP-Star luminescence, 30 min; active compounds read high; 1 = vehicle-only enzyme, 0 = enzyme-free background; activation factor at 10 µM; 330,000 tested, 0.16% active; AID 2524;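 active means activation factor of the enzyme at least 2-fold when tested at 20 µM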
Target sequence (P09923 whole entry, looked up): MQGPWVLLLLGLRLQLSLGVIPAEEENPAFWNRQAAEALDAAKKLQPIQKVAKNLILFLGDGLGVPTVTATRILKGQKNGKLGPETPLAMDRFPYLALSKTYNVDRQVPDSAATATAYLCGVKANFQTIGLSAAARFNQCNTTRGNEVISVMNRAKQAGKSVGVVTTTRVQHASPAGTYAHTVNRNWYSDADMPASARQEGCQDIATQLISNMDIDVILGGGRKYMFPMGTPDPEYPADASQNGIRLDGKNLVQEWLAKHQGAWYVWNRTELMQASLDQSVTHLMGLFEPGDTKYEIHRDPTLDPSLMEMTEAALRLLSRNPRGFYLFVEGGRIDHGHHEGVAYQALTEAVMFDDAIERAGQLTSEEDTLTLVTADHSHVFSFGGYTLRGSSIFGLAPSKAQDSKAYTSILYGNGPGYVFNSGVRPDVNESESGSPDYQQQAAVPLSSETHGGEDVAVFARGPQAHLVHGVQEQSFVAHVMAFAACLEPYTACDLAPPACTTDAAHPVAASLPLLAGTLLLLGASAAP
hIAP inh: human IAP inhibition | purified IAP, CDP-Star luminescence, 30 min | inhibition, % at 10 µM | 330,000 tested, 0.12% active;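 active means inhibition reaching a set limit with compound at 10 µM in the primary screen, cut at about 35% in these data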;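 further: plate controls were DMSO wells with enzyme for no effect and no-enzyme buffer wells for full effect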
mIAP act: mouse IAP activation; activation factor at 10 µM; 330,000 tested, 0.24% active; muIAP, CDP-Star luminescence, 30 min; active compounds read high; 1 = vehicle-only enzyme signal, 0 = enzyme-free wells;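 active means activation factor of at least 2 at 20 µM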
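System: Mouse IAP enzyme | Also added: CDP-Star substrate | Dosing: Compounds dispensed in DMSO | Schedule: 30 min enzyme-substrate-compound incubation at room temperature | Technique: Chemiluminescence readout | Control set: DMSO-only wells and no-enzyme negative control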
bIAP activator: increases bovine intestinal alkaline phosphatase activity; purified bovine IAP, CDP-star luminescence, 30 min; active compounds read high; fold of DMSO-control signal, blank-subtracted; activation factor at 20 µM; 200,000 tested, 0.17% active; AID 1016;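 active means activation factor of 2 or more at 20 µM, a signal rise over negative controls twice the positive control's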
* = called active by the depositor; i = inactive; . = not tested or not shown.

SMILES | bIAP inhibitor | mIAP block | hIAP activ | hIAP inh | mIAP act | bIAP activator
CC(C)(C)c1ccc(COC(=O)Nc2ccc(F)cc2)cc1 | 24 | -15 | 0.93 | 8 | 1.2 | 0.8
O=C1S/C(=C\C=C\c2ccco2)C(=O)N1c1ccccc1 | 3 | 76* | 0.73 | 27 | 0.24 | 1
c1ccc(CC2=NCCN2)cc1 | 6 | -14 | 1 | -4 | 1.1 | 0.9
COc1ccc(-c2csc(Nc3ccc(S(N)(=O)=O)cc3)n2)cc1 | 21 | -15 | 1.1 | -13 | 1.1 | 0.8
O=C(CNS(=O)(=O)c1ccc([N+](=O)[O-])cc1)N/N=C\c1ccc(O)cc1 | . | 7 | 1.1 | -5 | 0.93 | .
COc1ccc(C2Nc3ccccc3C(=O)N2O)cc1CN1CCOCC1 (stereo unspecified) | -100 | 10 | 1.1 | -8 | 0.9 | 2*
O=C(Nc1cc(Cl)cc(Cl)c1)C(c1ccccc1)N1CCCCC1 (stereo unspecified) | 5 | -198 | 1.1 | -12 | 3* | 1
O=C1c2ccccc2S(=O)(=O)c2cc(N3CCc4ccccc4C3)ccc21 | . | 43* | 0.92 | 8 | 0.57 | .
CC(C)CNS(=O)(=O)c1ccc(NC(=O)Cn2nc(-c3ccc(F)cc3)ccc2=O)cc1 | 27 | -7 | 2.8* | -180 | 1.1 | 0.7
CC1CCCCN1C(=O)COC(=O)C1CCN(S(=O)(=O)c2c(Cl)cccc2Cl)CC1 (stereo unspecified) | . | 4 | 1.2 | -17 | 0.96 | .
O=[N+]([O-])c1ccc(CN2C=NS(=O)(=O)c3ccccc32)cc1 | 9 | -2 | 1 | 0 | 1 | 0.9
CC(C)CNC(=S)Nc1ccc(Oc2ccccc2)cc1 | 5 | -116 | 0.93 | 7 | 2.2* | 0.9
CS(=O)(=O)Cc1ccc(C(=O)NNC(=O)c2cc(-c3ccccc3)n[nH]2)cc1 | . | 21 | 1.3 | -26 | 0.79 | .
S=C(NCCc1ccccc1)NC1CCCCCC1 | 49 | -26 | 1 | -1 | 1.3 | 0.5
CCc1ccccc1NC(=S)NCCSc1ccc(Cl)cc1 | . | -102 | 0.81 | 19 | 2* | 0.5
O=C(NCCCc1ccccc1)C1CC1 | . | -7 | 1.1 | -13 | 1.1 | .
COc1ccc(CNC(=O)COC(=O)[C@H](Cc2ccccc2)NC(=O)c2cccs2)cc1 | . | -3 | 1.1 | -8 | 1 | .
CC(C)(C)NC(=O)COc1coc(CN2CCN(C(=O)c3ccco3)CC2)cc1=O | . | 2 | 1 | -2 | 0.98 | .
C[C@@H](C(=O)Nc1ccc2ccccc2c1)[C@H]1C[C@]1(C)[C@H](NC(=O)OCc1ccccc1)c1ccccc1 | 8 | -50 | 1 | -2 | 1.5 | 0.9
Cc1ccc2c(c1)C1NC(=S)NC(C)(O2)C1C(=O)Nc1ccc(Cl)cc1 (stereo unspecified) | 1 | -102 | 0.97 | 3 | 2* | 1
COc1cc(COC(=O)c2cnc(C)cn2)c(OC)cc1Br | . | 5 | 1.2 | -16 | 0.95 | .
Cc1cccc2nc(CSc3nc4ccccc4[nH]3)cn12 | -155 | 10 | 0.92 | 8 | 0.9 | 2.6*
CCOc1ccc2nc(NCCNC(=O)Nc3cccc(C)c3)c(C#N)cc2c1 | -79 | -115 | 0.88 | 12 | 2.2* | 1.8
CN(Cc1ccccc1)C(=O)c1nn2cccnc2c1Cl | -7 | -5 | 0.89 | 11 | 1 | 1.1
COc1ccc(-c2nn(C)c3sc(C(=O)NCc4ccco4)cc23)cc1OC | -254 | -8 | 1.1 | -9 | 1.1 | 3.5*
SMILES | bIAP inhibitor | mIAP block | hIAP activ | hIAP inh | mIAP act | bIAP activator
Cc1ccc(S(=O)(=O)NNC(=O)C(O)(c2ccccc2)c2ccccc2)cc1 | 34 | 10 | 0.93 | 7 | 0.9 | 0.7
Cc1cc(N(C)C)ccc1N=Nc1ccc2ncccc2c1 | . | 18 | 0.6 | 40* | 0.82 | .
CC(=O)Nc1ccc(NC(=O)Nc2cccc(Cl)c2)cc1 | . | -73 | 1.2 | -22 | 1.7 | .
C[C@H](CO)N1C[C@H](C)[C@@H](CN(C)S(=O)(=O)c2ccc(F)cc2)Oc2ccc(NC(=O)Nc3ccccc3)cc2C1=O | . | -144 | 0.96 | 4 | 2.4* | .
O=C1C2C3C=CC(C3)C2C(=O)N1c1cccc(-c2nc3ccccc3o2)c1 (stereo unspecified) | -288 | -10 | 1.1 | -11 | 1.1 | 3.9*
COC(=O)c1sccc1NC(=O)C1CC1 | . | -9 | 1.3 | -29 | 1.1 | .
CCCCSCCCNC(=O)Nc1ccc(C)c(C)c1 | -3 | -173 | 1.3 | -28 | 2.7* | 1
CCn1c(C)cc(/C=C2/SC(=S)NC2=O)c1C | 12 | 52* | 0.79 | 21 | 0.48 | 0.9
O=C(/C=C/c1ccc(O)c(O)c1)c1ccccc1O | . | 32 | 0.3 | 70* | 0.68 | .
COc1cc2nc(SCC(=O)NCCc3ccccc3)n(Cc3ccco3)c(=O)c2cc1OC | -96 | 12 | 0.96 | 4 | 0.88 | 2*
CCN1C(=O)/C(=C/C=C2/SCCN2C)SC1=S | 13 | 48* | 0.91 | 9 | 0.52 | 0.9
COc1cc(NC(=O)COc2ccc(-n3ccnc3)cc2)cc(OC)c1 | -25 | -10 | 1.3 | -28 | 1.1 | 1.2
COCCN(C(=O)Cc1cccs1)C(C(=O)NCc1ccc(OC)cc1)c1ccc(C(C)C)cc1 (stereo unspecified) | -115 | -24 | 1.1 | -13 | 1.2 | 2.1*
C=C(C)c1cccc(C(C)(C)NC(=O)Nc2ccc(OC)cc2)c1 | -1 | -8 | 0.8 | 20 | 1.1 | 1
COc1ccc(N=C2NC(=O)/C(=C/c3ccco3)S2)cc1 | . | 25 | 0.9 | 10 | 0.75 | .
FC(F)Sc1ccc(NC(=S)NC2CCCC2)cc1 | 16 | -156 | 1.2 | -17 | 2.6* | 0.8
Cc1noc(C)c1CCC(=O)N1CCCC(N2CCN(c3ccc(F)cc3)CC2)C1 (stereo unspecified) | . | 5 | 1.2 | -24 | 0.95 | .
C#CCOCCOCCOCCNc1nc(N2CCN(C(=O)[C@H]([C@@H](C)CC)n3cc([C@@H](N)Cc4ccc(O)cc4)nn3)CC2)nc(N2CCN(C(=O)[C@H](Cc3cc4ccccc4[nH]3)n3cc([C@@H](N)C(C)CC)nn3)CC2)n1 (stereo partly specified) | -59 | -39 | 0.8 | 20 | 1.4 | 1.6
COc1ccccc1-c1cc(C(=O)N2CCN(S(=O)(=O)c3ccc(C)cc3)CC2)[nH]n1 | . | -128 | 1.2 | -20 | 2.3* | .
Cc1cc(C)c(C(=O)Nc2ccc(Br)c(C(F)(F)F)c2)c(C)c1 | -9 | -114 | 1.1 | -7 | 2.1* | 1.1
COc1ccccc1CNC(=O)CN(C)S(=O)(=O)c1cccc2cccnc12 | . | 7 | 1 | -4 | 0.93 | .
